From ChEMBL document CHEMBL5058577, “EUbOPEN Chemogenomics Library 2 (Multiplex)” (2022)

Tested on: Fibroblast
Assay: Multiplex assay against human fibroblast
Type: toxicity, cell-based
Outline: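 Four dyes were applied at seeding to live cells: Hoechst33342, BioTracker Green Microtubule Cytoskeleton Dye, MitoTracker Red and Annexin V Alexa Fluor 680. Imaging after compound addition used a CQ1 microscope at 37°C and 5% CO2. CellPathfinder machine-learning gating then sorted cells into Hoechst high-intensity objects or normal cells, normal cells into healthy, pyknosed or fragmented nuclei, and pyknosed cells into mitotic or apoptotic, with tubulin, mitochondrial-mass and membrane-permeability phenotypes given as per cents of healthy-nucleus cells.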

[1] = 12 h, 1 µM, compound concentration 1 uM, replicate 1
[2] = 12 h, 1 µM, compound concentration 1 uM, replicate 2
[3] = 12 h, 10 µM, compound concentration 10 uM, replicate 1
[4] = 12 h, 10 µM, compound concentration 10 uM, replicate 2
[5] = 24 h, 1 µM, compound concentration 1 uM, replicate 1
[6] = 24 h, 1 µM, compound concentration 1 uM, replicate 2
[7] = 24 h, 10 µM, compound concentration 10 uM, replicate 1
[8] = 24 h, 10 µM, compound concentration 10 uM, replicate 2
[9] = 48 h, 1 µM, compound concentration 1 uM, replicate 1
[10] = 48 h, 1 µM, compound concentration 1 uM, replicate 2
[11] = 48 h, 10 µM, compound concentration 10 uM, replicate 1
[12] = 48 h, 10 µM, compound concentration 10 uM, replicate 2

CC(C)(O)C(=O)N1CCN(c2ccc(C(F)(F)F)c(C3=C(c4c[nH]c5ccccc45)C(=O)NC3=O)c2)CC1
Population Apoptotic (%) [1]: 41% | Population Fragmented Nuclei (%) [1]: 14% | Population Healthy Nuclei (%) [1]: 68% | Population Hoechst High Intensity Objects (%) [1]: 2% | Population Membrane Permeable-Phenotype (%) [1]: 0% | Population Mitochondria Different-Phenotype (%) [1]: 9% | Population Mitotic Cells (%) [1]: 58% | Population Normal (%) [1]: 97% | Population Pyknosed Nuclei (%) [1]: 17% | Population Tubulin-Different-Phenotype (%) [1]: 30% | Total Cell Count [1]: 144 | Population Apoptotic (%) [2]: 32% | Population Fragmented Nuclei (%) [2]: 30% | Population Healthy Nuclei (%) [2]: 46% | Population Hoechst High Intensity Objects (%) [2]: 5% | Population Membrane Permeable-Phenotype (%) [2]: 5% | Population Mitochondria Different-Phenotype (%) [2]: 5% | Population Mitotic Cells (%) [2]: 67% | Population Normal (%) [2]: 94% | Population Pyknosed Nuclei (%) [2]: 22% | Population Tubulin-Different-Phenotype (%) [2]: 56% | Total Cell Count [2]: 170 | Population Apoptotic (%) [3]: 33% | Population Fragmented Nuclei (%) [3]: 17% | Population Healthy Nuclei (%) [3]: 50% | Population Hoechst High Intensity Objects (%) [3]: 4% | Population Membrane Permeable-Phenotype (%) [3]: 1% | Population Mitochondria Different-Phenotype (%) [3]: 25% | Population Mitotic Cells (%) [3]: 66% | Population Normal (%) [3]: 96% | Population Pyknosed Nuclei (%) [3]: 32% | Population Tubulin-Different-Phenotype (%) [3]: 83% | Total Cell Count [3]: 125 | Population Apoptotic (%) [4]: 35% | Population Fragmented Nuclei (%) [4]: 26% | Population Healthy Nuclei (%) [4]: 31% | Population Hoechst High Intensity Objects (%) [4]: 6% | Population Membrane Permeable-Phenotype (%) [4]: 15% | Population Mitochondria Different-Phenotype (%) [4]: 10% | Population Mitotic Cells (%) [4]: 64% | Population Normal (%) [4]: 93% | Population Pyknosed Nuclei (%) [4]: 42% | Population Tubulin-Different-Phenotype (%) [4]: 90% | Total Cell Count [4]: 137 | Population Apoptotic (%) [5]: 50% | Population Fragmented Nuclei (%) [5]: 22% | Population Healthy Nuclei (%) [5]: 61% | Population Hoechst High Intensity Objects (%) [5]: 1% | Population Membrane Permeable-Phenotype (%) [5]: 0% | Population Mitochondria Different-Phenotype (%) [5]: 3% | Population Mitotic Cells (%) [5]: 50% | Population Normal (%) [5]: 98% | Population Pyknosed Nuclei (%) [5]: 16% | Population Tubulin-Different-Phenotype (%) [5]: 40% | Total Cell Count [5]: 161 | Population Apoptotic (%) [6]: 31% | Population Fragmented Nuclei (%) [6]: 31% | Population Healthy Nuclei (%) [6]: 45% | Population Hoechst High Intensity Objects (%) [6]: 8% | Population Membrane Permeable-Phenotype (%) [6]: 2% | Population Mitochondria Different-Phenotype (%) [6]: 8% | Population Mitotic Cells (%) [6]: 68% | Population Normal (%) [6]: 91% | Population Pyknosed Nuclei (%) [6]: 23% | Population Tubulin-Different-Phenotype (%) [6]: 58% | Total Cell Count [6]: 176 | Population Apoptotic (%) [7]: 26% | Population Fragmented Nuclei (%) [7]: 24% | Population Healthy Nuclei (%) [7]: 40% | Population Hoechst High Intensity Objects (%) [7]: 7% | Population Membrane Permeable-Phenotype (%) [7]: 2% | Population Mitochondria Different-Phenotype (%) [7]: 30% | Population Mitotic Cells (%) [7]: 73% | Population Normal (%) [7]: 92% | Population Pyknosed Nuclei (%) [7]: 34% | Population Tubulin-Different-Phenotype (%) [7]: 79% | Total Cell Count [7]: 131 | Population Apoptotic (%) [8]: 36% | Population Fragmented Nuclei (%) [8]: 27% | Population Healthy Nuclei (%) [8]: 33% | Population Hoechst High Intensity Objects (%) [8]: 3% | Population Membrane Permeable-Phenotype (%) [8]: 6% | Population Mitochondria Different-Phenotype (%) [8]: 20% | Population Mitotic Cells (%) [8]: 63% | Population Normal (%) [8]: 96% | Population Pyknosed Nuclei (%) [8]: 39% | Population Tubulin-Different-Phenotype (%) [8]: 90% | Total Cell Count [8]: 138 | Population Apoptotic (%) [9]: 64% | Population Fragmented Nuclei (%) [9]: 21% | Population Healthy Nuclei (%) [9]: 61% | Population Hoechst High Intensity Objects (%) [9]: 5% | Population Membrane Permeable-Phenotype (%) [9]: 0% | Population Mitochondria Different-Phenotype (%) [9]: 12% | Population Mitotic Cells (%) [9]: 36% | Population Normal (%) [9]: 94% | Population Pyknosed Nuclei (%) [9]: 17% | Population Tubulin-Different-Phenotype (%) [9]: 38% | Total Cell Count [9]: 155 | Population Apoptotic (%) [10]: 41% | Population Fragmented Nuclei (%) [10]: 33% | Population Healthy Nuclei (%) [10]: 37% | Population Hoechst High Intensity Objects (%) [10]: 7% | Population Membrane Permeable-Phenotype (%) [10]: 1% | Population Mitochondria Different-Phenotype (%) [10]: 15% | Population Mitotic Cells (%) [10]: 58% | Population Normal (%) [10]: 92% | Population Pyknosed Nuclei (%) [10]: 28% | Population Tubulin-Different-Phenotype (%) [10]: 67% | Total Cell Count [10]: 165 | Population Apoptotic (%) [11]: 54% | Population Fragmented Nuclei (%) [11]: 33% | Population Healthy Nuclei (%) [11]: 27% | Population Hoechst High Intensity Objects (%) [11]: 12% | Population Membrane Permeable-Phenotype (%) [11]: 0% | Population Mitochondria Different-Phenotype (%) [11]: 53% | Population Mitotic Cells (%) [11]: 45% | Population Normal (%) [11]: 87% | Population Pyknosed Nuclei (%) [11]: 38% | Population Tubulin-Different-Phenotype (%) [11]: 93% | Total Cell Count [11]: 123 | Population Fragmented Nuclei (%) [12]: 35% | Population Healthy Nuclei (%) [12]: 25% | Population Hoechst High Intensity Objects (%) [12]: 6% | Population Membrane Permeable-Phenotype (%) [12]: 10% | Population Mitochondria Different-Phenotype (%) [12]: 30% | Population Normal (%) [12]: 93% | Population Pyknosed Nuclei (%) [12]: 40% | Population Tubulin-Different-Phenotype (%) [12]: 83% | Total Cell Count [12]: 129
